Converted amounts (≈) assume the structure as drawn. The source made the active and inactive calls. No cut-off for these calls is given here.
What was measured:
[1] = test system: Candida albicans; assay: Antifungal activity against Candida albicans by XTT formazan assay; format: functional, organism-based
Procedure, shortened: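 Clinical isolate of Candida albicans tested by a modified soluble formazan (XTT) method. Viable cells read as XTT formazan absorbance at 450 nm. IC50 taken in μg/mL.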

[2] = test system: KB; assay: Cytotoxicity against human KB cells; format: functional, cell-based
[3] = test system: NCI-H178; assay: Cytotoxicity against human […] cells; format: functional, cell-based
[4] = test system: BC1; assay: Cytotoxicity against human BC1 cells; format: functional, cell-based

Structure (SMILES) | IC50 [1] [µg/mL] | Activity [2] | Activity [3] | Activity [4]
CC[C@H](C)/C=C(C)/C=C/C1=CC2=C(Cl)C(=O)[C@@]3(C)OC(=O)C(C(C)=O)=C3C2=CO1 [RUBROROTIORIN] | 0.6 (≈ 1.45 µM) | inactive | inactive | inactive
CC[C@H](C)/C=C(C)/C=C/C1=CC2=CC3=C(C(C)=O)C(=O)O[C@@]3(C)[C@H](O)C2=CO1 [ROTIORINOL A] | 10.5 (≈ 27.5 µM) | inactive | inactive | inactive
CC[C@H](C)/C=C(C)/C=C/C1=CC2=CC3=C(C(C)=O)C(=O)O[C@@]3(C)C(=O)C2=CO1 | 24.3 (≈ 63.9 µM) | inactive | inactive | inactive
CC(=O)C1=C2C=C3C=C(/C=C/C(C)=C/[C@@H](C)CCO)OC=C3[C@@H](O)[C@]2(C)OC1=O [ROTIORINOL C] | 16.7 (≈ 41.9 µM) | inactive | inactive | inactive

From ChEMBL document CHEMBL1157962, “Antifungal azaphilones from the fungus Chaetomium cupreum CC3003” (J Nat Prod, 2006)
